Hits are enriched below; roughly 2.9% of the tested compounds scored in any of these assays.
ATG4B inh = inhibitors of human ATG4B cysteine protease. ATG4B cleavage of LC3-PLA2, NBD-HPC fluorescence, 1 h. inhibition, % at 8.33 µM. AID 504462. hit rate 0.51% among 340,000; in the data active = inhibition above about 40%
MEKK3 PB1 HTS = raises or lowers MEK5 binding to the human MEKK3 PB1 domain; bead-based flow cytometry, Alexa488-MEK5 binding to MEKK3; actives lie on both sides; 0 = blocked by unlabeled MEK5, 100 = vehicle; binding response (% of control), % at 10 µM; hit rate 1.4% among 290,000;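 active = binding response more than 3 SD above or below the average of its plate-row segment, actives on both sides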;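 also: Alexa488 bead fluorescence after subtracting the streptavidin-only scavenger bead signal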
B2AR ag = human beta-2 adrenergic receptor agonism by FAP | response, % (no concentration beside the values) | hit rate 0.43% among 340,000 | Am2.2-beta2AR cells, FAP receptor internalization, flow cytometry;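 active = response above a set limit, near 3 SD of response in nonfluorescent compounds, cut at about 42% in these data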
Target sequence (P07550 whole entry, looked up): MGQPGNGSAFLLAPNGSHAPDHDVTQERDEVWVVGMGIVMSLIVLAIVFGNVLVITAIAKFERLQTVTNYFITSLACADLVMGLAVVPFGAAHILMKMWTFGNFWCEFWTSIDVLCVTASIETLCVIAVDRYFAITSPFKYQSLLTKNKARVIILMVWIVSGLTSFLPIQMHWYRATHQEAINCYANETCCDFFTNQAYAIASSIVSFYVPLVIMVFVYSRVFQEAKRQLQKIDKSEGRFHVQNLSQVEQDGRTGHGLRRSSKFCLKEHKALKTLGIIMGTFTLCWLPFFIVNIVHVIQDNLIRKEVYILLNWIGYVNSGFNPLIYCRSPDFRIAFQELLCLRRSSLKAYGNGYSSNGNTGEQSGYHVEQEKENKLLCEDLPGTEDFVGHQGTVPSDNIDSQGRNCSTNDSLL
Dynein transport = blocks dynein driven cargo transport along microtubules; 3617.4 mouse cells, GR-EGFP nuclear translocation imaging; test concentration mostly 20 µM; stimulated with dexamethasone, 1 µM; active compounds read low; z-score, hits read low; hit rate 0.47% among 220,000; AID 1381;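 active = plate z-score of nuclear minus cytoplasmic receptor signal below a set negative limit, without overly bright fluorescence or cell loss, cut at about -3.5 in these data, passing the limit was not always enough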;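 also: z-score of nuclear minus cytoplasmic ring GR-EGFP intensity difference per well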
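medium = tetracycline-free induction medium containing charcoal-stripped FBS | probe or stimulus = dexamethasone, 1.0 µM final | timing = 48 h induction, then 1 h compound, then 30 min agonist, 37 °C | detection = automated 10x imaging of fixed Hoechst-stained cells | read-out basis = nuclear versus cytoplasmic GR-EGFP signal, averaged per well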
MEKK2wt PB1 HTS = raises or lowers MEK5 binding to wildtype human MEKK2 PB1 domain; binding response (% of control), % at 10 µM; bead flow cytometry, Alexa488-MEK5 binding to MEKK2 WT; actives lie on both sides; Q9Y2U5; hit rate 1.1% among 290,000; in the data active = binding response below about 67% or above about 130%
MEKK2mut PB1 HTS = signal of MEK5 binding to mutant human MEKK2 PB1 domain; bead flow cytometry, Alexa488-MEK5 binding to MEKK2 mutant; percent response, % at 10 µM; hit rate 0.35% among 290,000; in the data active = percent response above about 24%, passing the limit was not always enough
MEKK2wt confirm = raises or lowers MEK5 binding to wildtype human MEKK2, retest. hit rate 2.4% among 5,900. bead flow cytometry, Alexa488-MEK5 binding to MEKK2 WT; actives lie on both sides. binding response (% of control), % at 10 µM. shares compounds with MEKK3 PB1 HTS; in the data active = binding response below about 16% or above about 210%; inactive = in between
MEKK2mut confirm = signal of MEK5 binding to mutant human MEKK2, retest; shares compounds with MEKK3 PB1 HTS; bead flow cytometry, Alexa488-MEK5 binding to MEKK2 mutant; percent response, % at 10 µM; hit rate 2% among 5,900; in the data active = percent response mostly above about 71%, no sharp cut-off; inactive = mostly below about 38%;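 also: higher means compound restores mutant binding toward wildtype level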
MEKK3-MEK5 inh = MEKK3-MEK5 PB1 inhibition, single concentration confirmation. shares compounds with MEKK3 PB1 HTS. bead flow cytometry, Alexa488-MEK5 binding to MEKK3; active compounds read low. binding response (% of control), % at 10 µM. hit rate 1.8% among 5,900. AID 1894;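 active = binding response below 72% of control, or above a set upper limit, though filed actives all read lower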;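 also: 100% = DMSO only wells and 0% = binding blocked by excess unlabeled MEK5; lower values mean stronger disruption of MEK5 binding to MEKK3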
* = called active by the depositor; / = no result given; [ ] = remark or other dose.

SMILES	ATG4B inh	MEKK3 PB1 HTS	B2AR ag	Dynein transport	MEKK2wt PB1 HTS	MEKK2mut PB1 HTS	MEKK2wt confirm	MEKK2mut confirm	MEKK3-MEK5 inh
CC(=O)Nc1ccc(Nc2cc(N3CCOCC3)c3nonc3c2[N+](=O)[O-])cc1	-4.2	45.0*[inhibitor]	-0.9	1.08	49.0	-17.0	101.0	-1.0	103.0
Fc1ccc2cc(-c3ccsc3)ncc2c1	5.7	/	0.4	/	/	/	/	/	/
CC(=O)Nc1ccc(S(=O)(=O)NCCc2ccccn2)cc1	2.1	104.0	-0.9	-0.477	101.0	-3.0	/	/	/
Cc1cc(C(=O)NNC(=S)NCC(C)C)cs1	-7.0	75.0*[inhibitor]	11.1	1.03	91.0	-2.0	98.0	9.0	104.0
Cc1ccc(NC(=O)CC2SC(=NCC3CCCO3)NC2=O)cc1Cl (stereo unspecified)	5.3	139.0*	0.3	-0.477	101.0	-1.0	96.0	-6.0	102.0
Cc1ccc([N+](=O)[O-])cc1N/C=C1\CCc2ccccc2C1=O	1.9	96.0	6.9	-0.327	100.0	-3.0	/	/	/
Cc1ccccc1NC(=O)CN1C(=O)S/C(=C\c2cccn2-c2cccc(C(=O)O)c2)C1=O	26.7	122.0*	4.3	2.25	119.0	9.0	105.0	4.0	107.0
COc1ccc(NS(=O)(=O)c2cc3c(cc2C)N(C(C)=O)CCO3)c(OC)c1	-7.3	95.0	2.4	/	93.0	0.0	/	/	/
CC(C(=O)c1ccc(-c2ccccc2)cc1)[n+]1cccc(NC(=O)c2ccccc2)c1 (stereo unspecified)	7.1	108.0	-15.8	0.925	224.0*	62.0*	195.0	51.0	106.0
Cc1ccc(-c2csc(N3CCN(c4cc5c(cc4Cl)nc(C)n5CCN4CCCCC4)CC3)n2)cc1	-4.6	107.0	17.9	/	148.0*	46.0*	177.0	47.0	111.0
CCc1cccc(CC)c1N(COC)C(=O)Cn1nnc2ccccc21	-7.3	/	0.8	0.191	/	/	/	/	/
CC1=[N+](C)c2ccc3ccccc3c2C1(C)C	0.8	89.0	14.1	-0.63	/	71.0*	88.0	5.0	91.0
CC(C)COc1ccc(CN=C(N)N=C(N)N)cc1Cl	5.4	106.0	-45.2	0.657	139.0*	25.0	112.0	1.0	89.0
Cc1cc2ccccc2n1CCNC(=O)c1ccc(Br)o1	-3.6	47.0*[inhibitor]	-8.7	-0.447	99.0	8.0	21.0	-30.0	53.0*
CCC1(c2ccc(F)cc2)NC(=O)N(CC(=O)Nc2cccc(S(=O)(=O)N3CCOCC3)c2)C1=O (stereo unspecified)	-6.5	/	-10.4	/	/	/	/	/	/
CCOP(=O)(OCC)C(Nc1cccc(C(F)(F)F)c1)c1ccc(C)cc1 (stereo unspecified)	4.1	66.0*[inhibitor]	10.8	-1.21	103.0	0.0	103.0	2.0	108.0
CC(=O)N(C)c1ccc(N=Cc2cc3c(cc2[N+](=O)[O-])OCO3)cc1	-1.7	/	-8.2	/	/	/	/	/	/
O=C(NCC(c1ccco1)N1CCN(c2ccccc2)CC1)C(=O)NC1CCCCC1 (stereo unspecified)	-7.6	/	-1.7	/	/	/	/	/	/
CC(C)(C)NC(=O)C[C@H]1C[C@H](C(=O)N2CCOCC2)[C@@]2(CCC3CCCC3)c3[nH]c4cc(-c5ccco5)ccc4c3CCN2C1=O	-7.6	/	10.7	/	/	/	/	/	/
CCOC(=O)c1ccc(NC(=O)C2CC(O)CN2S(=O)(=O)c2ccc(C)cc2)cc1 (stereo unspecified)	-0.1	/	-9.3	/	/	/	/	/	/
Cc1cc(NC(=O)CCN2CCN(C/C=C/c3ccccc3)CC2)ccc1Br	-17.2	112.0	16.2	/	149.0*	18.0	152.0	20.0	109.0

Screening data from PubChem BioAssay.
